The values below come from ChEMBL document CHEMBL5696442, “Discovery of type II inhibitors of TGFβ-activated kinase 1 (TAK1) and mitogen-activated protein kinase kinase kinase kinase 2 (MAP4K2)” (J Med Chem, 2015).

Common to all, as to format: cell-based
Assay [1] addresses T1, Serine/threonine-protein kinase Nek8 (Homo sapiens) (UniProt Q86SG6).
T1 sequence (whole entry): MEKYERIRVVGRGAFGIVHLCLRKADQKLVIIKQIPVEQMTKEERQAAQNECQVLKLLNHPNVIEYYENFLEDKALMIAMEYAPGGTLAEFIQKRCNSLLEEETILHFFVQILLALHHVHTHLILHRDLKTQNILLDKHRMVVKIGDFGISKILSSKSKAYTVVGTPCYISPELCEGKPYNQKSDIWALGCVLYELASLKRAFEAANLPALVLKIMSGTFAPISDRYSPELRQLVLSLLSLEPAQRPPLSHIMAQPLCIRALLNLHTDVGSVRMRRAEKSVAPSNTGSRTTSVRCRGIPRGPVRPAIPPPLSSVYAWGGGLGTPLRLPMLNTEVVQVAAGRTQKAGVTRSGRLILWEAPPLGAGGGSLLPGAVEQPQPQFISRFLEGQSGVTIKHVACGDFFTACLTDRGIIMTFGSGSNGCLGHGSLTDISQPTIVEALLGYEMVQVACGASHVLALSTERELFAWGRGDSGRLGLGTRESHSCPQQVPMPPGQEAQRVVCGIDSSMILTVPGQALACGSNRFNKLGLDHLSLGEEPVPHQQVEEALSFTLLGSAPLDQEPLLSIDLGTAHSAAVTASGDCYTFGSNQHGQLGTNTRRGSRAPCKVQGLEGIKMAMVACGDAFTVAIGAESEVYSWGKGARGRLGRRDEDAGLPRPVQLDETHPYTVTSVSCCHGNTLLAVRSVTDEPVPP
The assay can be described thus: Inhibition of NEK8 Lys2 labeling site in human A-375 cells at 0.5 uM by KiNativ Profiling analysis relative to control.

The target of assay [2] is Cyclin-dependent kinase 17 (Homo sapiens) (UniProt Q00537). The assay can be described thus: Inhibition of PCTAIRE2 Lys2 labeling site in human A-375 cells at 5 uM by KiNativ Profiling analysis relative to control.
Assay [3] concerns the target Calcium/calmodulin-dependent protein kinase type II subunit delta (Homo sapiens) (UniProt Q13557). The assay can be described thus: Inhibition of CaMK2d Lys1 labeling site in human A-375 cells at 0.05 uM by KiNativ Profiling analysis relative to control.
Assay [4] deals with T2, Serine/threonine-protein kinase TBK1 (Homo sapiens) (UniProt Q9UHD2).
T2 sequence (whole entry): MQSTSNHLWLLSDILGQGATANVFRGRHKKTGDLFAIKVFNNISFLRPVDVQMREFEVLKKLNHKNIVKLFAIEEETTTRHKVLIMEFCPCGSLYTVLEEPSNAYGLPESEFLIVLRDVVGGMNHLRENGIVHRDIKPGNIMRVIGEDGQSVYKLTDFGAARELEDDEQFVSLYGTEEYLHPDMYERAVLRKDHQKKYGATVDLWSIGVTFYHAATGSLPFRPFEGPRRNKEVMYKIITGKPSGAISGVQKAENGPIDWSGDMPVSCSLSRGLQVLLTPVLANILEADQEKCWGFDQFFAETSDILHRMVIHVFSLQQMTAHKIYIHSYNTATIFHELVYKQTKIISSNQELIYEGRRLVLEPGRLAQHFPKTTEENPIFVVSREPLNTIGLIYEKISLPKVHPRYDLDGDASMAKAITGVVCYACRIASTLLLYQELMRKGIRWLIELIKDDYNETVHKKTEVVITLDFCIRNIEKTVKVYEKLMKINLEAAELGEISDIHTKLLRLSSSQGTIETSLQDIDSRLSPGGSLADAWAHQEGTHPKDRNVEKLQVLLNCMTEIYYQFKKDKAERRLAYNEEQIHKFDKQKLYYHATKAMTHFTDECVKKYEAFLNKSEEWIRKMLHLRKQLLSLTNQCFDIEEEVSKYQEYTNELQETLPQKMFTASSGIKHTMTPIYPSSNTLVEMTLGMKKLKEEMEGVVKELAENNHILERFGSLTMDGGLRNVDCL
The assay can be described thus: Inhibition of TBK1 Lys1 labeling site in human A-375 cells at 0.05 uM by KiNativ Profiling analysis relative to control.

In assay [5] the target is T3, Serine/threonine-protein kinase LATS2 (Homo sapiens) (UniProt Q9NRM7).
T3 sequence (whole entry): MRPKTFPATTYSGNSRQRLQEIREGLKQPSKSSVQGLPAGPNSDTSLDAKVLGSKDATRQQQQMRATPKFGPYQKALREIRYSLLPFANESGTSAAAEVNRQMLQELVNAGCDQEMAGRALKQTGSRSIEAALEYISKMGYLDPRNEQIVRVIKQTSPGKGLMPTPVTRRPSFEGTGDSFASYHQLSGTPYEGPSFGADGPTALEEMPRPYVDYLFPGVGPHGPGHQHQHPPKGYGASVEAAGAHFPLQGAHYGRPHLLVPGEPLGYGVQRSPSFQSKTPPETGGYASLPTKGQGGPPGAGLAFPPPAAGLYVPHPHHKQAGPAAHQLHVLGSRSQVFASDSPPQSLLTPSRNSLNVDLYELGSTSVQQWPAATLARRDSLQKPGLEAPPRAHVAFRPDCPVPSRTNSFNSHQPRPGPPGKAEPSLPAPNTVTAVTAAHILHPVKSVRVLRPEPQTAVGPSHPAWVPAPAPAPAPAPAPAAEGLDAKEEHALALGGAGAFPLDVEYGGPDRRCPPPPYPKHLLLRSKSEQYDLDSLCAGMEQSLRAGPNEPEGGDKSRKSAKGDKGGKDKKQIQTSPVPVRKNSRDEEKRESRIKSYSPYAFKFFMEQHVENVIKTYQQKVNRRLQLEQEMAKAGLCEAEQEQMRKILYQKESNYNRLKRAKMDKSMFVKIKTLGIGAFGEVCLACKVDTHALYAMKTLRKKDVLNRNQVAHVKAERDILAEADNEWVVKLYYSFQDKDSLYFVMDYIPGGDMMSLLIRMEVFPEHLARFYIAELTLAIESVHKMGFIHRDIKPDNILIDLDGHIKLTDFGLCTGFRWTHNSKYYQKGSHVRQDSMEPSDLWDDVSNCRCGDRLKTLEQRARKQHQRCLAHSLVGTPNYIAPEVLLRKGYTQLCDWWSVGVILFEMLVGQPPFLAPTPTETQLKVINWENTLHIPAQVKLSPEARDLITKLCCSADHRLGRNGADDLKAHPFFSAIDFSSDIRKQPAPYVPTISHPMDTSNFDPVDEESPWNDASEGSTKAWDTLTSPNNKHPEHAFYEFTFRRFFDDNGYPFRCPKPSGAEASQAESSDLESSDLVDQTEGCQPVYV
The experiment in a line: Inhibition of LATS2 Lys2 labeling site in human A-375 cells at 0.5 uM by KiNativ Profiling analysis relative to control.

Assay [6] addresses Ribosomal protein S6 kinase alpha-3 (Homo sapiens) (UniProt P51812). The experiment in a line: Inhibition of RSK2 domain2 Lys2 labeling site in human A-375 cells at 5 uM by KiNativ Profiling analysis relative to control. In short, it runs like this: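 Live A375 melanoma cells treated with compound at 5 or 0.5 μM, then lysed. Lysate kinases were labeled with a lysine-reactive ATP or ADP-biotin probe. Inhibition was read as protection of labeling sites from the probe.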

Chain of Cyclin-dependent kinase 17 (Homo sapiens) (Q00537 whole entry, looked up): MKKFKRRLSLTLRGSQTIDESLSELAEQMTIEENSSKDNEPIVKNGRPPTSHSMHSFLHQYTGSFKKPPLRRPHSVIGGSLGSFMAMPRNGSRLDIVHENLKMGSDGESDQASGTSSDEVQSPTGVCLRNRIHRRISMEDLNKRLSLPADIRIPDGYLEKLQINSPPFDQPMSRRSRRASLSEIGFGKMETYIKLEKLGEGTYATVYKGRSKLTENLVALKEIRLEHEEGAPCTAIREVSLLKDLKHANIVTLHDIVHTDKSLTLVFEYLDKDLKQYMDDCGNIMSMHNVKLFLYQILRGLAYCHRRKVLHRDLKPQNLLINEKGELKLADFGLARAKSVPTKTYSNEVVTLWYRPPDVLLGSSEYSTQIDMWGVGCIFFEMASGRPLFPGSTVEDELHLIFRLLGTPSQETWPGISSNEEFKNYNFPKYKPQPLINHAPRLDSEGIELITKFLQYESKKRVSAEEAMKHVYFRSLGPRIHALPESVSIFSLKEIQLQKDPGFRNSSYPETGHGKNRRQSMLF
Chain of Ribosomal protein S6 kinase alpha-3 (Homo sapiens) (P51812 whole entry, the tested form may be a part): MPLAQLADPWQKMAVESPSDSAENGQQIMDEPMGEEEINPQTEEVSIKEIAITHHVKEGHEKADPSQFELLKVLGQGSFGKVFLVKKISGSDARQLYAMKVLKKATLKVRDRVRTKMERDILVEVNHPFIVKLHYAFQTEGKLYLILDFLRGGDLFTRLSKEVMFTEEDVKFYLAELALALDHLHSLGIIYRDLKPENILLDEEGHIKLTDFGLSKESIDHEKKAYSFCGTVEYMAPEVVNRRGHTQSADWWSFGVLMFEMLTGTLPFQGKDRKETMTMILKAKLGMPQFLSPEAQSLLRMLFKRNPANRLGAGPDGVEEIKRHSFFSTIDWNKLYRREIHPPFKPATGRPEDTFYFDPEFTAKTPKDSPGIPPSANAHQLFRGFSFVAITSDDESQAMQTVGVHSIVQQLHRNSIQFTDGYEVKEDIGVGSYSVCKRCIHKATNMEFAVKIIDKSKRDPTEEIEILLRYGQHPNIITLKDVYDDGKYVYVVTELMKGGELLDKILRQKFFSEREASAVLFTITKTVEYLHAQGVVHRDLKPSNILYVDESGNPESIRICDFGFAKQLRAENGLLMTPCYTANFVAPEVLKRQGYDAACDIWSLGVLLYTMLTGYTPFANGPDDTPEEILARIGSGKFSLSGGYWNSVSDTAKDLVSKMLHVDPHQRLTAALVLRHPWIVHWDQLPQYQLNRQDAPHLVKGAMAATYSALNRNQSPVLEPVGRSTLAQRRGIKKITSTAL
Chain of Calcium/calmodulin-dependent protein kinase type II subunit delta (Homo sapiens) (Q13557 whole entry): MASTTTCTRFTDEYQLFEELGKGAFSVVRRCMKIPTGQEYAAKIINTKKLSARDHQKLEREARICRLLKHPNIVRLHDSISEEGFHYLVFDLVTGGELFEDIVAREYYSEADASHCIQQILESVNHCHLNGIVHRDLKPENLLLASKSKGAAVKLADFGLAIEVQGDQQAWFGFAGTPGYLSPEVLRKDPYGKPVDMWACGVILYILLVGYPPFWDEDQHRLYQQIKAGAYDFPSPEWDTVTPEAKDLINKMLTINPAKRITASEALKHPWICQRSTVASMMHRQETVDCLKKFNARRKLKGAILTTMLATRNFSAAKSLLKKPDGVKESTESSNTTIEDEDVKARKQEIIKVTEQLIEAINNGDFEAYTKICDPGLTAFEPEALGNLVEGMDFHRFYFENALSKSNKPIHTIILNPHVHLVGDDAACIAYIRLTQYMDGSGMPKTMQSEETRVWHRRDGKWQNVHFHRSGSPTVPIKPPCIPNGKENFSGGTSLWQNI

As a reminder, the inhibition is the relative decrease from the control value, in per cent. Take `CCN1CCN(Cc2ccc(NC(=O)c3ccc(C)c(/C=C/c4cnc5[nH]ccc5c4OC)c3)cc2C(F)(F)F)CC1`: the inhibition in assay [1] was -8.8%; in assay [2], 27.8%; in assay [3] it was 14%; in assay [4] it was 33.4%; in assay [5], 6.4%; in assay [6], 23.7%.
Regarding `CCN1CCN(Cc2ccc(NC(=O)c3ccc(C)c(Oc4ccnc5[nH]ccc45)c3)cc2C(F)(F)F)CC1`, the inhibition in assay [1] was -9.5%; in assay [2] it was 87%; in assay [3], 13.1%; in assay [4], 16.7%; in assay [5], 12.6%; in assay [6], 14.4%.
